ADAM10 inh = human ADAM10 inhibitors, primary screen, biochemical, QFRET, HTS. inhibition, % at 7 µM. recombinant ADAM10, EDANS/DABCYL FRET peptide cleavage, 3 h. actives 0.62% (n = 370,000). AID 720582, 2013. Disintegrin and metalloproteinase domain-containing protein 10 (Homo sapiens), O14672;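 active = inhibition above a per-campaign cutoff equal to the mean of compounds falling between control-based bounds plus 3 SD, cut at about 20% in these data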;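 note: 0% = DMSO wells while the 100% control is not disclosed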
PLCg1 inh = PLC-gamma1 enzyme inhibitors, primary screen, biochemical, fluorescence, purified enzyme; inhibition, % at 12.2 µM; actives 0.84% (n = 370,000); AID 720700, 2013; 1-phosphatidylinositol 4,5-bisphosphate phosphodiesterase gamma-1 (Homo sapiens), P19174; fluorogenic substrate; in the data active = inhibition above about 9.5%
ADAM17 inh = ADAM17 inhibitors, primary screen, biochemical, QFRET. Disintegrin and metalloproteinase domain-containing protein 17 (Homo sapiens), P78536. actives 0.83% (n = 370,000). inhibition, % at 6.95 µM. recombinant ADAM17, EDANS/DABCYL FRET peptide cleavage. AID 720648, 2013;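 active = inhibition above the mean of compounds lying between control limits plus 3 SD, set per campaign, cut at about 8.5% in these data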;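 note: 0% = DMSO-only wells as the low control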
Target sequence (P78536 215-824 limits assumed): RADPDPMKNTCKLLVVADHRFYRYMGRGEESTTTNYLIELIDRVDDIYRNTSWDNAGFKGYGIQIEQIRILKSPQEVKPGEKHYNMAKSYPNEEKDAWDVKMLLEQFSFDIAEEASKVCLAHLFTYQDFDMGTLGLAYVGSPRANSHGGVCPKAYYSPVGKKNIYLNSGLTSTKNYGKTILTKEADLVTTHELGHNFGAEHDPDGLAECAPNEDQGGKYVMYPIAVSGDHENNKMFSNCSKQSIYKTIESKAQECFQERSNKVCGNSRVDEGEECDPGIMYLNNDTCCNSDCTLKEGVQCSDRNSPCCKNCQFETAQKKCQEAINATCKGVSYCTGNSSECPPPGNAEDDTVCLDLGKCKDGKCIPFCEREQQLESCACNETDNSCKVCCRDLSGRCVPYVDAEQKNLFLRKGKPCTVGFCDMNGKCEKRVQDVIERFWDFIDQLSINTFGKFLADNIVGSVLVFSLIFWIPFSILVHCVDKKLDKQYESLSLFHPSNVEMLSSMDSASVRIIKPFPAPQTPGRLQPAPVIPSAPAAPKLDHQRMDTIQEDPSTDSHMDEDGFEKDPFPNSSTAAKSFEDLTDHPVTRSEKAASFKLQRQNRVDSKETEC
PLCb3 inh = human PLC-beta3 inhibitors, primary screen, biochemical, fluorescence; Purified PLC-beta3, fluorogenic substrate; AID 720704, 2013; actives 0.18% (n = 370,000); 1-phosphatidylinositol 4,5-bisphosphate phosphodiesterase beta-3 (Homo sapiens), Q01970; inhibition, % at 12.2 µM;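 note: 0% = median of compound wells on plate and 100% = full blocker control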
DDE Tn6 FP inh = inhibitors of Tn6 peptide binding to fibrin DD(E), primary screen, biochemical, fluorescence polarization, human fibrin, Tn6 probe. inhibition, % at 8.3 µM. actives 0.21% (n = 370,000). AID 720509, 2013. Fibrin DD(E) TRITC-Tn6 fluorescence polarization displacement. Fibrinogen beta chain (Homo sapiens), P02675;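 active = inhibition above a per-campaign cutoff: mean of compounds within control limits plus 3 SD, cut at about 15% in these data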;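 note: 0% = median of all compound wells on the plate and 100% = blocking peptide control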
Tn7 DDE FP = inhibitors of Tn7 peptide binding to fibrin DD(E), primary screen, biochemical, fluorescence polarization, human fibrin, Tn7 probe. FP displacement of FITC-Tn7 peptide from fibrin DD(E); 0% = median of compound wells per plate. inhibition, % at 8.3 µM. actives 0.13% (n = 370,000). AID 720508, 2013;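 active = inhibition above the mean of compounds falling within the control limits plus 3 SD of them, cut at about 14% in these data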;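 note: 0% = plate median of compound wells and 100% = 10 µM Aha-Tn7 peptide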
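system = human fibrin DD(E) protein | quantity = DD(E) 2 µM final | medium = Tris/NaCl/CaCl2 buffer, pH 7.8 | also added = labelled Tn7 tracer, 0.1 µM | compound dosing = single point at 8.3 µM | timing = compound with protein 10 min, then 3 h after probe, room temperature | signal = FP measurement | benchmarks = Aha-Tn7 high control | repeats = one replicate per compound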
ADAM10 counter = ADAM10 inhibitors, counter-screen for ADAM17 exosite inhibitor project, biochemical, FRET, human ADAM10. shares compounds with ADAM17 inh. recombinant ADAM10, EDANS/DABCYL FRET peptide cleavage, 3 h. inhibition, % at 6.95 µM. actives 47% (n = 2,900);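 active = mean inhibition over the triplicate runs exceeds the activity threshold set in the earlier primary screen, cut at about 20% in these data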;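 note: 0% = DMSO wells and 100% = marimastat wells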
ADAM17 confirm = ADAM17 inhibitors, hit retest, confirmation, biochemical, QFRET peptide cleavage; shares compounds with ADAM17 inh; recombinant ADAM17, EDANS/DABCYL QFRET peptide cleavage; inhibition, % at 6.95 µM; actives 65% (n = 2,900); AID 743257, 2014;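 active = mean inhibition across replicates above the hit cutoff set in the primary screen, cut at about 8.5% in these data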;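 note: 0% = DMSO wells and 100% = marimastat wells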
PLCg1 ctr = PLC-gamma1 enzyme inhibitors, counter-screen for PLC-beta3 inhibitor project, biochemical, fluorescence; shares compounds with PLCg1 inh; purified PLC-gamma1, fluorogenic substrate; inhibition, % at 12.3 µM; actives 3.1% (n = 3,300); in the data active = inhibition above about 9.5%
PLCbeta3 conf = PLC-beta3 inhibitor confirmation, biochemical, fluorescence, purified enzyme; shares compounds with PLCg1 inh; fluorogenic substrate fluorescence; inhibition, % at 12.3 µM; actives 1% (n = 3,300); AID 743261, 2014
The depositor's hits bear a star; . = not tested or not shown. A selection: hits, their analogues and other compounds. The true share with any hit is near 2.3%. Cut-off read from the data, not from the text of the source, unless noted: active = inhibition above about 11%; inactive = the rest.

SMILES	ADAM10 inh	PLCg1 inh	ADAM17 inh	PLCb3 inh	DDE Tn6 FP inh	Tn7 DDE FP	ADAM10 counter	ADAM17 confirm	PLCg1 ctr	PLCbeta3 conf
O=C(O)c1cc(O)c2c(c1)[C@H]([C@H]1c3cc(C(=O)O)cc(O)c3C(=O)c3c(O[C@@H]4O[C@H](CO)[C@@H](O)[C@H](O)[C@H]4O)cccc31)c1cccc(OC3O[C@H](CO)[C@@H](O)[C@H](O)[C@H]3O)c1C2=O (some centres undefined)	-255	33*	16*	19*	-38	4	-367	9.7*	28*	7
CCOC(=O)Cc1csc(NC(=O)COc2ccccc2)n1	11	11*	10.0*	6	1	-11	-9	-1	-4	0
O=C(COc1ccc(F)cc1Cl)Nc1nnc(-c2ccc(F)c(F)c2)o1	10	-6	1	-6	3	6	.	.	.	.
O=C(NCC1CCCO1)c1cnn2c1NC(c1ccccc1)CC2C(F)(F)F (centres undefined)	7	12*	11*	10	-1	0	-6	-1	-8	-7
COc1ccc(N=Cc2c(C)[nH][nH]c2=O)cc1	7	9.9*	8.8*	8	-8	0	13	7	1	1
COc1cccc(NC(=O)NC2CCCCN(Cc3ccc(C)cc3)C2=O)c1 (centres undefined)	4	9	2	-2	4	6	.	.	.	.
COc1ccc(NC(=S)Nc2cc(C)[nH]n2)cc1Cl	-3	0	-2	-6	3	2	.	.	.	.
O=C1[C@@H](C2CC2)[C@@H]2c3ccccc3C=NN2[C@@H]2c3ccccc3C=NN12	1	4	2	-6	5	-5	.	.	.	.
COc1ccc(S(=O)(=O)N2CCCCCC2)cc1	-6	-1	6	-3	3	-2	.	.	.	.
N#Cc1ccc(C23CC4(C2)[C@H](CN(Cc2ccc(-c5ccccc5)cc2)[C@@H]4c2ccccc2)C3c2ccc(Cl)nc2)cc1 (some centres undefined)	18	13*	13*	3	-6	-14	-1	4	-10	-15
O=C(Cc1cccs1)Nc1nc(-c2ccc(F)cc2F)cs1	16	13*	14*	10	-8	5	19	11*	-6	-7
C=CCn1c(SCC(=O)Nc2ccccc2-c2ccccc2)nnc1-c1ccc(Cl)cc1	16	10*	9.3*	-7	-5	-8	22*	15*	-7	-4

Bioassay records from PubChem BioAssay.
